Laboratory results published in ChEMBL document CHEMBL3867457, “Cytotoxic Ceanothane- and Lupane-Type Triterpenoids from the Roots of Ziziphus jujuba” (J Nat Prod, 2016).

Assay: Cytotoxicity against human HepG2 cells assessed as reduction in cell viability measured after 48 hrs by MTT assay
Type: functional, cell-based
Conditions: HepG2, 48 h
Summary of the method: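 HepG2 cells grown in DMEM with 10% FBS, penicillin/streptomycin, 5% CO2, 37 °C; seeded at 5 × 10^4 cells/mL, attached 12 h. Compounds in DMSO at 1, 5, 10, 25 μM for 48 h; docetaxel positive control. MTT added for 4 h, formazan dissolved in DMSO, absorbance 550 nm. Viability relative to control wells; IC50 with 95% CI by log-concentration regression; three independent replicates.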

SMILES	IC50 [µM]
C=C(C)[C@@H]1CC[C@]2(C(=O)O)CC[C@]3(C)[C@H](CC[C@@H]4[C@@]5(C)[C@@H](C(=O)O)[C@H](OC(=O)c6ccc(O)c(O)c6)C(C)(C)[C@@H]5CC[C@]43C)[C@@H]12	> 10
C=C(C)[C@@]12CC[C@@]3(CC[C@]4(C(=O)O)[C@H](CC[C@@H]5[C@@]6(C)[C@@H](C(=O)O)CC(C)(C)[C@@H]6CC[C@]54C)[C@H]31)C(=O)O2	> 10
C=C(C)[C@@H]1CC[C@]2(C(=O)O)CC[C@]3(C)[C@H](CC[C@@H]4[C@@]5(C)[C@H](C(=O)O)[C@H](OC(=O)c6ccc(O)cc6)C(C)(C)[C@@H]5CC[C@]43C)[C@@H]12	> 10
C=C(C)[C@@H]1CC[C@]2(C(=O)O)CC[C@]3(C)[C@H](CC[C@@H]4[C@@]5(C)C[C@@H](OC(=O)c6ccc(O)cc6)[C@H](O)C(C)(C)[C@@H]5CC[C@]43C)[C@@H]12	2.9
C=C(C)[C@@H]1CC[C@]2(C(=O)O)CC[C@]3(C)[C@H](CC[C@@H]4[C@@]5(C)[C@@H](C(=O)OC)[C@H](OC(=O)c6ccc(O)c(OC)c6)C(C)(C)[C@@H]5CC[C@]43C)[C@@H]12	1.9
C=C(C)[C@@H]1CC[C@]2(C(=O)O)CC[C@]3(C)[C@H](CC[C@@H]4[C@@]5(C)C[C@@H](OC(=O)/C=C/c6ccc(O)cc6)[C@H](O)C(C)(C)[C@@H]5CC[C@]43C)[C@@H]12	2
C=C(C)[C@@H]1CC=C2CC[C@]3(C(=O)O)[C@H](CC[C@@H]4[C@@]5(C)C=C[C@](C)(CO)[C@@H]5CC[C@]43C)[C@H]21	4.9
C=C(C)[C@@H]1CC[C@]2(C(=O)O)CC[C@]3(C)[C@H](CC[C@@H]4[C@@]5(C)[C@@H](C(=O)O)[C@H](O)C(C)(C)[C@@H]5CC[C@]43C)[C@@H]12 [CEANOTHIC ACID]	> 10
C=C(C)[C@@H]1CC[C@]2(C(=O)O)CC[C@]3(C)[C@H](CC[C@@H]4[C@@]5(C)C[C@@H](OC(=O)c6ccccc6)[C@H](O)C(C)(C)[C@@H]5CC[C@]43C)[C@@H]12	> 10
C=C(C)[C@@H]1CC[C@]2(C(=O)O)CC[C@]3(C)[C@H](CC[C@@H]4[C@@]5(C)C(C=O)=CC(C)(C)[C@@H]5CC[C@]43C)[C@@H]12	2
C=C(C)[C@@H]1CC[C@]2(C(=O)O)CC[C@]3(C(=O)O)[C@H](CC[C@@H]4[C@@]5(C)[C@@H](C(=O)OC)CC(C)(C)[C@@H]5CC[C@]43C)[C@@H]12	> 10
C=C(C)[C@@H]1CC[C@]2(C(=O)O)CC[C@]3(C)[C@H](CC[C@@H]4[C@@]5(C)[C@H](C(=O)O)[C@H](O)C(C)(C)[C@@H]5CC[C@]43C)[C@@H]12 [EPICEANOTHIC ACID]	> 10
C=C(C)[C@@H]1CC[C@]2(C(=O)O)CC[C@]3(C)[C@H](CC[C@@H]4[C@@]5(C)C[C@@H](OC(=O)c6ccc(O)c(O)c6)[C@H](O)C(C)(C)[C@@H]5CC[C@]43C)[C@@H]12	> 10
C=C(C)[C@@H]1CC[C@]2(C(=O)O)CC[C@]3(C)[C@H](CC[C@@H]4[C@@]5(C)C[C@@H](O)[C@H](O)C(C)(C)[C@@H]5CC[C@]43C)[C@@H]12 [ALPHITOLIC ACID]	> 10
C=C(C)[C@@H]1CC[C@]2(C(=O)O)CC[C@]3(C(=O)O)[C@H](CC[C@@H]4[C@@]5(C)[C@@H](C(=O)O)CC(C)(C)[C@@H]5CC[C@]43C)[C@@H]12	> 10
C=C(C)[C@@H]1CC[C@]2(C(=O)O)CC[C@]3(C)[C@H](CC[C@@H]4[C@@]5(C)[C@@H](C(=O)OC)[C@H](OC(=O)c6ccc(O)c(O)c6)C(C)(C)[C@@H]5CC[C@]43C)[C@@H]12	2.8
C=C(C)[C@@H]1CC[C@]2(C(=O)O)CC[C@]3(C)[C@H](CC[C@@H]4[C@@]5(C)[C@@H](C(=O)O)[C@H](OC(=O)c6ccc(O)cc6)C(C)(C)[C@@H]5CC[C@]43C)[C@@H]12	> 10
C=C(C)[C@@H]1CC[C@]2(C(=O)O)CC[C@]3(C)[C@H](CC[C@@H]4[C@@]5(C)[C@H](C(=O)OC)[C@H](O)C(C)(C)[C@@H]5CC[C@]43C)[C@@H]12	> 10
C=C(C)[C@@H]1CC[C@]2(C(=O)O)CC[C@]3(C)[C@H](CC[C@@H]4[C@@]5(C)[C@@H](C(=O)O)[C@H](OC(=O)c6ccc(O)c(OC)c6)C(C)(C)[C@@H]5CC[C@]43C)[C@@H]12	> 10
C=C(C)[C@@H]1CC[C@]2(C(=O)O)CC[C@]3(C)[C@H](CC[C@@H]4[C@@]5(C)[C@H](C(=O)O)[C@H](OC(=O)c6ccc(O)c(OC)c6)C(C)(C)[C@@H]5CC[C@]43C)[C@@H]12	3.9
C=C(C)[C@@H]1CC[C@]2(C(=O)O)CC[C@]3(C)[C@H](CC[C@@H]4[C@@]5(C)[C@@H](C(=O)O)[C@H](O)[C@](C)(CO)[C@@H]5CC[C@]43C)[C@@H]12	> 10
C=C(C)[C@@H]1CC[C@]2(C(=O)O)CC[C@]3(C)[C@H](CC[C@@H]4[C@@]5(C)CC[C@H](O)C(C)(C)[C@@H]5CC[C@]43C)[C@@H]12 [BETULINIC ACID]	5.9
CC(=O)O[C@@]12CO[C@@H]1C[C@H](O)[C@@]1(C)C(=O)[C@H](O)C3=C(C)[C@@H](OC(=O)[C@H](O)[C@@H](NC(=O)OC(C)(C)C)c4ccccc4)C[C@@](O)([C@@H](OC(=O)c4ccccc4)[C@H]21)C3(C)C [DOCETAXEL ANHYDROUS]	8.3
C=C(C)[C@@H]1CC[C@]2(C(=O)O)CC[C@]3(C)[C@H](CC[C@@H]4[C@@]5(C)C[C@@H](OC(=O)/C=C\c6ccc(O)cc6)[C@H](O)C(C)(C)[C@@H]5CC[C@]43C)[C@@H]12	2.1
C=C(C)[C@@H]1CC[C@]2(C(=O)O)CC[C@]3(C(=O)O)[C@H](CC[C@@H]4[C@@]5(C)[C@@H](C(=O)OC)[C@H](O)C(C)(C)[C@@H]5CC[C@]43C)[C@@H]12	> 10
